This passage reports fold change (FC) and Activity results from ChEMBL document CHEMBL2146357, “Cellular zwitterionic metabolite analogs simultaneously enhance reaction rate, thermostability, salt tolerance, and substrate specificity of α-glucosidase” (Bioorg Med Chem, 2011).

The subject of assay [1] is Geobacillus stearothermophilus. Put plainly: Increase of Bacillus stearothermophilus alpha-glucosidase activity assessed as fold increase in reaction initial velocity using p-nitrophenyl-alpha-D-mannopyranoside as substrate at 50 mM after 3 mins by spectrophotometer relative to control. Summed up:
(§1)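 Enzyme: B. stearothermophilus α-glucosidase, 2.5 × 10^-5 mg/mL, with 2.0 mM substrate (p-nitrophenyl α-D-glucoside, β-D-glucoside, α-D-galactoside or α-D-mannoside) and 0, 50 or 750 mM solute in 100 mM phosphate pH 7.0 at 37 °C. Initial velocities came from A405 slopes (five measurements). Results given as v(presence)/v(absence).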

For assay [2], the system named is Geobacillus stearothermophilus. Put plainly: Increase of Bacillus stearothermophilus alpha-glucosidase activity assessed as fold increase in reaction initial velocity using p-nitrophenyl-alpha-D-mannopyranoside as substrate at 750 mM after 3 mins by spectrophotometer relative to control. An outline of the steps: as §1
Assay [3] deals with Geobacillus stearothermophilus. Put plainly: Effect on optimum pH of Bacillus stearothermophilus alpha-glucosidase at 50 mM. Summed up: (§2)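 Optimum conditions were scanned with 0 or 50 mM solute, 2.5 × 10^-5 mg/mL B. stearothermophilus α-glucosidase and 2.0 mM substrate in 0.10 M phosphate. pH was varied from 6.4 to 7.9, NaCl from 0 to 2.5 M, and temperature was also varied. Activity was read as p-nitrophenol release at 405 nm.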

Assay [4] has as its target Intestinal-type alkaline phosphatase (Bos taurus) (UniProt P19111). The assay is described as follows: Increase of calf intestine alkaline phosphatase activity assessed as production of p-nitrophenol using p-nitrophenylphosphate as substrate at 50 mM after 3 mins by spectrophotometer. An outline of the steps:
(§3)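 Almond β-glucosidase or calf-intestine alkaline phosphatase, each at 2.5 × 10^-5 mg/mL, was incubated with 2.0 mM substrate and 0 or 50 mM solute in 0.10 M phosphate pH 7.0 at 37 °C. p-Nitrophenol production was followed over incubation time by absorbance at 405 nm.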

The test system of assay [5] is Geobacillus stearothermophilus. The assay is described as follows: Thermostabilization of Bacillus stearothermophilus alpha-glucosidase at 50 mM. Summed up: as §2
The subject of assay [6] is Geobacillus stearothermophilus. Put plainly: Activity of Bacillus stearothermophilus alpha-glucosidase activity assessed as production of p-nitrophenol using p-nitrophenyl-alpha-D-glucopyranoside as substrate at 30 to 50 mM after 3 mins by spectrophotometer. Summed up: (§4)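 B. stearothermophilus α-glucosidase at 2.5 × 10^-5 mg/mL in 0.1 M phosphate buffer pH 7.0 with 2.0 mM p-nitrophenyl-α-D-glucopyranoside and 0–1000 mM solute, 37 °C. Release of p-nitrophenol followed at 405 nm. Initial slopes converted to velocities (ε 10900 cm^-1 M^-1), averaged over five runs. Activity = initial velocity with solute divided by initial velocity without solute.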

The subject of assay [7] is Geobacillus stearothermophilus. The assay is described as follows: Increase of Bacillus stearothermophilus alpha-glucosidase activity assessed as fold increase in reaction initial velocity using p-nitrophenyl-alpha-D-glucopyranoside as substrate at 750 mM after 3 mins by spectrophotometer relative to control. Summed up: as §1
In assay [8] the test system is Geobacillus stearothermophilus. Put plainly: Activity of Bacillus stearothermophilus alpha-glucosidase assessed as production of p-nitrophenol using p-nitrophenyl-alpha-D-glucopyranoside as substrate at 50 mM after 3 mins by spectrophotometer. Summed up: as §4
The subject of assay [9] is Geobacillus stearothermophilus. The assay is described as follows: Increase of Bacillus stearothermophilus alpha-glucosidase activity assessed as fold increase in reaction initial velocity using p-nitrophenyl-beta-D-glucopyranoside as substrate at 50 mM after 3 mins by spectrophotometer relative to control. Summed up: as §1
Assay [10] concerns Geobacillus stearothermophilus. The assay is described as follows: Increase of Bacillus stearothermophilus alpha-glucosidase activity assessed as fold increase in reaction initial velocity using p-nitrophenyl-beta-D-glucopyranoside as substrate at 750 mM after 3 mins by spectrophotometer relative to control. Summed up:
as §1

For assay [11], the system named is Saccharomyces cerevisiae. The assay is described as follows: Activity of Saccharomyces cerevisiae alpha-glucosidase assessed as production of p-nitrophenol using p-nitrophenyl-alpha-D-glucopyranoside as substrate at 50 mM after 3 mins by spectrophotometer. An outline of the steps: (§5)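 Enzymes were α-glucosidase from S. cerevisiae or from yeast at 2.5 × 10^-5 mg/mL, with 2.0 mM substrate and 0 or 50 mM solute in 100 mM phosphate pH 7.0 at 37 °C. p-Nitrophenol formation was read at 405 nm. Initial velocities (average of five) were expressed as the ratio of the value with solute to the value without solute.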

Assay [12] has as its system Prunus dulcis. Put plainly: Increase of almond beta-glucosidase activity assessed as production of p-nitrophenol using p-nitrophenyl-beta-D-glucopyranoside as substrate at 50 mM after 3 mins by spectrophotometer. Summed up:
as §3

Assay [13] relates to Saccharomyces cerevisiae. Put plainly: Increase of Saccharomyces cerevisiae alpha-glucosidase activity assessed as production of p-nitrophenol using p-nitrophenyl-alpha-D-glucopyranoside as substrate at 50 mM after 3 mins by spectrophotometer. An outline of the steps: as §5
Assay [14] concerns Geobacillus stearothermophilus. The assay is described as follows: Increase of Bacillus stearothermophilus alpha-glucosidase activity assessed as production of p-nitrophenol using p-nitrophenyl-alpha-D-glucopyranoside as substrate at 50 mM after 3 mins by spectrophotometer. Summed up:
as §4

Assay [15] deals with Geobacillus stearothermophilus. The assay is described as follows: Increase of Bacillus stearothermophilus alpha-glucosidase activity assessed as fold increase in reaction initial velocity using p-nitrophenyl-alpha-D-galactopyranoside as substrate at 50 mM after 3 mins by spectrophotometer relative to control. An outline of the steps:
as §1

Assay [16] concerns Saccharomyces cerevisiae. Put plainly: Activity of commercial yeast alpha-glucosidase assessed as production of p-nitrophenol using p-nitrophenyl-alpha-D-glucopyranoside as substrate at 50 mM after 3 mins by spectrophotometer. Summed up: as §5
For assay [17], the system named is Geobacillus stearothermophilus. The assay is described as follows: Activity of Bacillus stearothermophilus alpha-glucosidase activity assessed as production of p-nitrophenol using p-nitrophenyl-alpha-D-glucopyranoside as substrate at > 50 mM after 3 mins by spectrophotometer. Summed up: as §4
Assay [18] deals with Geobacillus stearothermophilus. Put plainly: Increase of Bacillus stearothermophilus alpha-glucosidase activity assessed as fold increase in reaction initial velocity using p-nitrophenyl-alpha-D-galactopyranoside as substrate at 750 mM after 3 mins by spectrophotometer relative to control. Summed up: as §1
Assay [19] relates to Geobacillus stearothermophilus. The assay is described as follows: Increase of Bacillus stearothermophilus alpha-glucosidase activity at 30 mM after 3 mins by spectrophotometer relative to control. Summed up:
as §4

For assay [20], the system named is Geobacillus stearothermophilus. Put plainly: Enhancement of NaCl salt tolerance at Bacillus stearothermophilus alpha-glucosidase at 50 mM. Summed up:
as §2

For assay [21], the system named is Geobacillus stearothermophilus. Put plainly: Activity of Bacillus stearothermophilus alpha-glucosidase assessed as increase in urea concentration for enzyme deformation using p-nitrophenyl-alpha-D-glucopyranoside as substrate at 50 mM after 3 mins by spectrophotometer.
Assay [22] concerns Geobacillus stearothermophilus. The assay is described as follows: Increase of Bacillus stearothermophilus alpha-glucosidase activity assessed as fold increase in reaction initial velocity using p-Nitrophenyl-alpha-D-glucopyranoside as substrate at 50 mM after 3 mins by spectrophotometer relative to control. An outline of the steps:
as §1

Assay [23] deals with Saccharomyces cerevisiae. Put plainly: Increase of commercial yeast alpha-glucosidase activity assessed as production of p-nitrophenol using p-nitrophenyl-alpha-D-glucopyranoside as substrate at 50 mM after 3 mins by spectrophotometer. Summed up: as §5
Assay [24] concerns Geobacillus stearothermophilus. Put plainly: Activity of Bacillus stearothermophilus alpha-glucosidase activity assessed as production of p-nitrophenol using p-nitrophenyl-alpha-D-glucopyranoside as substrate at 1000 mM after 3 mins by spectrophotometer. Summed up:
as §4

The test system of assay [25] is Geobacillus stearothermophilus. The assay is described as follows: Activity of Bacillus stearothermophilus alpha-glucosidase activity assessed as production of p-nitrophenol using p-nitrophenyl-alpha-D-glucopyranoside as substrate at 800 mM after 3 mins by spectrophotometer. An outline of the steps:
as §4

Assay [26] deals with Geobacillus stearothermophilus. The assay is described as follows: Activity of Bacillus stearothermophilus alpha-glucosidase activity assessed as production of p-nitrophenol using p-nitrophenyl-alpha-D-glucopyranoside as substrate at 200 mM after 3 mins by spectrophotometer. Summed up:
as §4

Activity calls are given as the source filed them. The rule behind the calls is not given here.

Sequence of Intestinal-type alkaline phosphatase (Bos taurus) (P19111 20-506 limits assumed): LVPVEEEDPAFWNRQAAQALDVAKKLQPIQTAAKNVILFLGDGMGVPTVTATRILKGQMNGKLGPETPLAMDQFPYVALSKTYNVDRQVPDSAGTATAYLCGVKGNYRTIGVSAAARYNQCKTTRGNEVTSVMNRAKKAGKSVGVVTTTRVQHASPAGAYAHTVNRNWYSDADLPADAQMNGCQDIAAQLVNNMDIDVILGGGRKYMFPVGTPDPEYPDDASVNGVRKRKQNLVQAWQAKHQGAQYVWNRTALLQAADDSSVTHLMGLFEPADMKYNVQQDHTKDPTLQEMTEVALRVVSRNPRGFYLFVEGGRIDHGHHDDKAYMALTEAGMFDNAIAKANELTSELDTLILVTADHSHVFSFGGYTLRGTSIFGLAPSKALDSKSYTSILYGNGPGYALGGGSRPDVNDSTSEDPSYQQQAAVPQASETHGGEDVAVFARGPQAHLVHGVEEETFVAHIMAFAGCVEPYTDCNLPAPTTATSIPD

For the molecule `CCCC[N+](CCCC)(CCCC)CC(=O)[O-]`, the fold change (FC) worked out at 0.9 in assay [1]; 0.6 in assay [2]; 0.8 in assay [7]; 0.8 in assay [9]; 0.5 in assay [10]; 0.8 in [15]. For the same molecule, the fold change (FC) in assay [18] came out at 0.8; in [19], 2.1; in assay [22] it was 2.5. Moreover, the outcome in assay [3] was inactive. The outcome in assay [4], in assay [5], in assay [6], in assay [8], in [11] and in assay [12] was Active. Besides, the outcome in assay [13], in assay [14], in [16], in assay [17], in [20] and in assay [21] was Active. Moreover, the result in assay [23] was Active.

With `OCC(O)CO`, the outcome in assay [8], in assay [11] and in [16] was inactive.

Consider `C[N+]1(CC(=O)[O-])CCCCC1`, for which, in assay [8], the result was Active. Besides, the result in [11] and in [16] was inactive.

With `C[N+]1(CC(=O)[O-])CCOCC1`, the result in [8] was Active. Moreover, the outcome in assay [11] and in assay [16] was inactive.

With `OC[C@@H](O)[C@@H](O)[C@H](O)[C@@H](O)CO`, the result in [8], in [11] and in assay [16] was inactive.

Regarding `C[N+](C)(C)CC(=O)O`, the result in [3], in [8], in [11], in assay [16] and in assay [24] was inactive. For the same molecule, the outcome in assay [5] and in [20] was Active.

On to `C[N+](C)(CC[N+](C)(C)CC(=O)[O-])CC(=O)[O-]`, for which the outcome in assay [8], in assay [11] and in [16] was inactive.

Consider `O[C@H]1[C@H](O)[C@@H](O)[C@H](O)[C@@H](O)[C@H]1O`, for which the outcome in assay [8], in [11] and in assay [16] was inactive.

Take `CC[N+](CC)(CC)CC(=O)[O-]`: the outcome in assay [8] and in assay [25] was Active. Also, the result in assay [11] and in [16] was inactive.

On to `CCC[N+](CCC)(CCC)CC(=O)[O-]`, for which the result in assay [8], in [11], in assay [16] and in assay [26] was Active.

As to `C[N+](C)(C)CCCCCC(=O)[O-]`, the outcome in assay [8], in assay [11] and in [16] was inactive.

As to `C[N+](C)(C)CCCC(=O)[O-]`, the outcome in assay [8], in assay [11] and in assay [16] was inactive.
